Source: ChEMBL document CHEMBL5653630, “Activation of the p53-MDM4 regulatory axis defines the anti-tumour response to PRMT5 inhibition through its role in regulating cellular splicing” (Sci Rep, 2018)
Values belong to the compound of their own block, whether it stands above or below them. Active and inactive are the calls of the source. The rule behind the calls is not given here.

What was measured:
Z-138 [1] = assay: In vivo inhibition of PRMT5 in human Z138 cells xenografted in po dosed mouse assessed as reduction in SDMA level measured for 7 days; assay type: functional, organism-based; conditions: dose 0.2-100 mg/kg, time 7.0 day
Z-138 [2] = assay: Induction of cell cycle arrest in human Z138 cells assessed as decrease in 4n cell population measured upto 1000 nM measured for 2 to 5 days by propidium iodide staining based flow cytometric analysis; assay type: functional; conditions: time 2-5 day
Z-138 [3] = assay: In vivo inhibition of PRMT5 in human Z138 cells xenografted in mouse assessed as increase in SESN1 expression at 100 mg/kg, po BID measured for 7 days; assay type: functional, organism-based; conditions: time 7.0 day
Rec1 = assay: Induction of cell cycle arrest in human REC1 cells assessed as increase in 2n cell population measured upto 5000 nM measured for 3 days by propidium iodide staining based flow cytometric analysis; assay type: functional; conditions: time 3.0 day
[4] = Antiproliferative activity against human A7 cells assessed as cell growth inhibition incubated for 10 days; assay type: functional; conditions: A7, 240 h, time 10 day
Outline: (§1)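 Cells kept in RPMI-1640 with 10% FBS, 2 mM L-alanyl-L-glutamine and 1 mM Na pyruvate (or a special medium) at 37°C, 5% CO2. Compound added 24 h after seeding, 10 concentrations in 3.16-fold dilution, 0.1% DMSO final. Medium replaced and cells re-dosed at 168 h; 240 h incubation. Nuclei fixed, dye-stained and imaged. gIC50 = growth midway between untreated and time-zero cell counts, from a 4-parameter fit.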

SW1783 = assay: Antiproliferative activity against human SW1783 cells assessed as cell growth inhibition incubated for 10 days; assay type: functional; conditions: SW1783, 240 h, time 10 day
MES-SA = assay: Antiproliferative activity against human MES-SA cells assessed as cell growth inhibition incubated for 10 days; assay type: functional; conditions: 240 h, time 10 day
NCI-H69 = assay: Antiproliferative activity against human NCI-H69 cells assessed as cell growth inhibition incubated for 10 days; assay type: functional; conditions: NCI-H69, 240 h, time 10 day
SCC-4 = assay: Antiproliferative activity against human SCC-4 cells assessed as cell growth inhibition incubated for 10 days; assay type: functional; conditions: SCC-4, 240 h, time 10 day
[5] = Antiproliferative activity against human Ri-1 cells assessed as cell growth inhibition incubated for 6 days by celltiter-glo assay; assay type: functional; conditions: Ri-1, 144 h, time 6 day
Outline: (§2)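 Cells seeded in 384-well plates at an optimized density and held 24 h. CellTiter-Glo luminescence read at Day 0 and Day 6. Four-parameter fit. gIC50 = midpoint of the growth window between DMSO and T0. Curves required ≥1.5 population doublings.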

Y79 = assay: Antiproliferative activity against human Y79 cells assessed as cell growth inhibition incubated for 10 days; assay type: functional; conditions: Y79, 240 h, time 10 day
U-937 = assay: Antiproliferative activity against human U-937 cells assessed as cell growth inhibition incubated for 6 days by celltiter-glo assay; assay type: functional; conditions: U-937, 144 h, time 6 day; outline: as §2
[6] = molecular target: Protein arginine N-methyltransferase 5 (Homo sapiens) (UniProt O14744); assay: Inhibition of PRMT5 in human Z138 cells assessed as effect on FUBP1 level by measuring fold change by LC-MS/MS analysis relative to control; assay type: cell-based
JEG-3 = assay: Antiproliferative activity against human JEG-3 cells assessed as cell growth inhibition incubated for 10 days; assay type: functional; conditions: JEG-3, 240 h, time 10 day
Outline: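 Eurofins-panel 10-day assay in 384-well plates. Cells grown in RPMI-1640 with 10% FBS, 2 mM L-alanyl-L-glutamine and 1mM Na pyruvate, or a special medium, at 37°C in 5% CO₂. Compound added 24 h after seeding, 10-point 3.16-fold series in 0.1% DMSO. Medium replaced and compound re-dosed at 168 h. Nuclei fixed and stained after 240 h, then imaged to give a relative cell count. gIC50 is the concentration giving growth midway between untreated and time-zero counts, from a 4-parameter fit.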

CHP-212 = assay: Antiproliferative activity against human CHP-212 cells assessed as cell growth inhibition incubated for 10 days; assay type: functional; conditions: CHP-212, 240 h, time 10 day; outline: as §1
HT-29 = assay: Antiproliferative activity against human HT-29 cells assessed as cell growth inhibition incubated for 10 days; assay type: functional; conditions: HT-29, 240 h, time 10 day
Outline: (§3)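 Outsourced panel run in 384-well plates. Cells were grown in RPMI-1640/10% FBS or a special medium at 37°C, 5% CO2. Compound was added 24 h after seeding as a 10-point, 3.16-fold series in 0.1% DMSO. Medium was refreshed and cells re-dosed at 168 h, with a time-zero plate kept. At 240 h cells were fixed, nuclei stained and imaged. gIC50 is growth midway between untreated and time zero, from a 4-parameter fit.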

G-401 = assay: Antiproliferative activity against human G-401 cells assessed as cell growth inhibition incubated for 10 days; assay type: functional; conditions: G-401, 240 h, time 10 day; outline: as §3
HT-3 = assay: Antiproliferative activity against human HT-3 cells assessed as cell growth inhibition incubated for 10 days; assay type: functional; conditions: HT-3, 240 h, time 10 day; outline: as §3
C-33-A = assay: Antiproliferative activity against human C-33-A cells assessed as cell growth inhibition incubated for 10 days; assay type: functional; conditions: 240 h, time 10 day; outline: as §1
NCI-H295R = assay: Antiproliferative activity against human NCI-H295R cells assessed as cell growth inhibition incubated for 10 days; assay type: functional; conditions: 240 h, time 10 day
[7] = Antiproliferative activity against human RKOE6 cells assessed as cell growth inhibition incubated for 10 days; assay type: functional; conditions: RKOE6, 240 h, time 10 day
CAKI-1 = assay: Antiproliferative activity against human CAKI-1 cells assessed as cell growth inhibition incubated for 10 days; assay type: functional; conditions: CAKI-1, 240 h, time 10 day; outline: as §1
DoTc2-4510 = assay: Antiproliferative activity against human DoTc2-4510 cells assessed as cell growth inhibition incubated for 10 days; assay type: functional; conditions: DoTc2-4510, 240 h, time 10 day; outline: as §3
C32 = assay: Antiproliferative activity against human C32 cells assessed as cell growth inhibition incubated for 10 days; assay type: functional; conditions: C32, 240 h, time 10 day; outline: as §1
[8] = Antiproliferative activity against human BC1 cell line assessed as cell growth inhibition incubated for 10 days; assay type: functional; conditions: BC1, 240 h, time 10 day; outline: as §1
SW1353 = assay: Antiproliferative activity against human SW1353 cells assessed as cell growth inhibition incubated for 10 days; assay type: functional; conditions: SW1353, 240 h, time 10 day
[9] = Antiproliferative activity against human C4-1 cells assessed as cell growth inhibition incubated for 10 days; assay type: functional; conditions: C4-1, 240 h, time 10 day; outline: as §1
COLO 320 = assay: Antiproliferative activity against human COLO 320 cells assessed as cell growth inhibition incubated for 10 days; assay type: functional; conditions: COLO 320, 240 h, time 10 day; outline: as §1
HOS = assay: Antiproliferative activity against human HOS cells assessed as cell growth inhibition incubated for 10 days; assay type: functional; conditions: 240 h, time 10 day; outline: as §3
ChaGo-K-1 = assay: Antiproliferative activity against human ChaGo-K-1 cells assessed as cell growth inhibition incubated for 10 days; assay type: functional; conditions: ChaGo-K-1, 240 h, time 10 day; outline: as §3
Calu-6 = assay: Antiproliferative activity against human Calu-6 cells assessed as cell growth inhibition incubated for 10 days; assay type: functional; conditions: Calu-6, 240 h, time 10 day; outline: as §3
[10] = Antiproliferative activity against human RKOAS451 cells assessed as cell growth inhibition incubated for 10 days; assay type: functional; conditions: RKOAS451, 240 h, time 10 day

Protein arginine N-methyltransferase 5 (Homo sapiens), sequence (O14744 whole entry): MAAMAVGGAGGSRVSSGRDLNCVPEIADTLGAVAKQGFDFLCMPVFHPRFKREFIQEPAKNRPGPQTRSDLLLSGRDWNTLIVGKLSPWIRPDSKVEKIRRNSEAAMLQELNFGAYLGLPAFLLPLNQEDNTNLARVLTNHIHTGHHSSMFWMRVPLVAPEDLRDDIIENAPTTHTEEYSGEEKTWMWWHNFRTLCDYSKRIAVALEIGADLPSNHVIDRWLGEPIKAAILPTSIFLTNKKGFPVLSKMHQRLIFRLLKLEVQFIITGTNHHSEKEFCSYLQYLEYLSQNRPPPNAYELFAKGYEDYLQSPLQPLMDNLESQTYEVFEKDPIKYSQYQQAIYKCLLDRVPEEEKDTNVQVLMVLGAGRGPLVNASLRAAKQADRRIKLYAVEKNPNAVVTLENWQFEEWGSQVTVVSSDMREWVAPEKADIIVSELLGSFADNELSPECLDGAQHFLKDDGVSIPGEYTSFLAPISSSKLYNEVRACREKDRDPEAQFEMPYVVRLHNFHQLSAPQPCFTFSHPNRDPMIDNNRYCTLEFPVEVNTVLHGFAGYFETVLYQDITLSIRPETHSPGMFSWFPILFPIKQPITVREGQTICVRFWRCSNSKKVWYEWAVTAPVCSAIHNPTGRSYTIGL

SMILES: CC(=O)N1CCC(Nc2cc(C(=O)NC[C@H](O)CN3CCc4ccccc4C3)ncn2)CC1 [PEMRAMETOSTAT]
inhibition (Z-138 [1]): Dose-Dependent Effect | Activity (Z-138 [2]): Active | inhibition (Z-138 [3]): Active | Activity (Rec1): inactive

GI50 (SW1783): 0.389 µM | GI50 (NCI-H69): 0.144 µM | GI50 (U-937): 0.049 µM | fold change (FC) [6]: -6.6 | GI50 (HT-29): 0.0952 µM | GI50 (NCI-H295R): 10 µM | GI50 (SW1353): 0.129 µM | GI50 (COLO 320): 0.0803 µM | GI50 (Calu-6): 0.206 µM
SMILES: O=C(NC[C@H](O)CN1CCc2ccccc2C1)c1ccnc(NC2CCC2)c1
GI50 [4]: 0.0367 µM | GI50 (MES-SA): 0.072 µM | GI50 (SCC-4): 0.286 µM | GI50 [5]: 0.068 µM | GI50 (Y79): 0.113 µM | GI50 (JEG-3): 0.216 µM | GI50 (CHP-212): 0.024 µM | GI50 (G-401): 0.0384 µM | GI50 (HT-3): 10 µM | GI50 (C-33-A): 0.228 µM | GI50 [7]: 0.21 µM | GI50 (CAKI-1): 0.0688 µM | GI50 (DoTc2-4510): 0.0958 µM | GI50 (C32): 0.0141 µM | GI50 [8]: 0.0696 µM | GI50 [9]: 0.139 µM | GI50 (HOS): 0.223 µM | GI50 (ChaGo-K-1): 1.19 µM | GI50 [10]: 0.113 µM
